Tested on: U2OS
Assay: Multiplex assay against U2OS
Type: toxicity, cell-based
Settings: human
How it was run: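 Hoechst33342, BioTracker Green Microtubule Cytoskeleton Dye, MitoTracker Red and Annexin V Alexa Fluor 680 were added to live cells at seeding, and imaging on a CQ1 microscope at 37°C and 5% CO2 followed compound addition. Gating by CellPathfinder machine learning separated cells into Hoechst high-intensity objects or normal cells, then normal cells into healthy, pyknosed or fragmented nuclei, then pyknosed cells into mitotic or apoptotic. Per cents of healthy-nucleus cells are reported for the tubulin, mitochondrial-mass and membrane-permeability phenotypes.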

[1] = 12 h, 1 µM, compound concentration 1 uM, replicate 1
[2] = 12 h, 1 µM, compound concentration 1 uM, replicate 2
[3] = 12 h, 10 µM, compound concentration 10 uM, replicate 1
[4] = 12 h, 10 µM, compound concentration 10 uM, replicate 2
[5] = 24 h, 1 µM, compound concentration 1 uM, replicate 1
[6] = 24 h, 1 µM, compound concentration 1 uM, replicate 2
[7] = 24 h, 10 µM, compound concentration 10 uM, replicate 1
[8] = 24 h, 10 µM, compound concentration 10 uM, replicate 2
[9] = 48 h, 1 µM, compound concentration 1 uM, replicate 1
[10] = 48 h, 1 µM, compound concentration 1 uM, replicate 2
[11] = 48 h, 10 µM, compound concentration 10 uM, replicate 1
[12] = 48 h, 10 µM, compound concentration 10 uM, replicate 2

CN(C)C(=O)Cn1cc(-c2ccc(-c3cncc4ccccc34)cc2)cn1
Population Apoptotic (%) [1]: 68% | Population Fragmented Nuclei (%) [1]: 22% | Population Healthy Nuclei (%) [1]: 68% | Population Hoechst High Intensity Objects (%) [1]: 3% | Population Membrane Permeable-Phenotype (%) [1]: 8% | Population Mitochondria Different-Phenotype (%) [1]: 4% | Population Mitotic Cells (%) [1]: 31% | Population Normal (%) [1]: 96% | Population Pyknosed Nuclei (%) [1]: 9% | Population Tubulin-Different-Phenotype (%) [1]: 5% | Total Cell Count [1]: 240 | Population Apoptotic (%) [2]: 69% | Population Fragmented Nuclei (%) [2]: 18% | Population Healthy Nuclei (%) [2]: 69% | Population Hoechst High Intensity Objects (%) [2]: 0% | Population Membrane Permeable-Phenotype (%) [2]: 6% | Population Mitochondria Different-Phenotype (%) [2]: 2% | Population Mitotic Cells (%) [2]: 30% | Population Normal (%) [2]: 99% | Population Pyknosed Nuclei (%) [2]: 11% | Population Tubulin-Different-Phenotype (%) [2]: 3% | Total Cell Count [2]: 110 | Population Apoptotic (%) [3]: 66% | Population Fragmented Nuclei (%) [3]: 21% | Population Healthy Nuclei (%) [3]: 67% | Population Hoechst High Intensity Objects (%) [3]: 5% | Population Membrane Permeable-Phenotype (%) [3]: 20% | Population Mitochondria Different-Phenotype (%) [3]: 12% | Population Mitotic Cells (%) [3]: 33% | Population Normal (%) [3]: 94% | Population Pyknosed Nuclei (%) [3]: 10% | Population Tubulin-Different-Phenotype (%) [3]: 14% | Total Cell Count [3]: 205 | Population Apoptotic (%) [4]: 100% | Population Fragmented Nuclei (%) [4]: 18% | Population Healthy Nuclei (%) [4]: 75% | Population Hoechst High Intensity Objects (%) [4]: 3% | Population Membrane Permeable-Phenotype (%) [4]: 22% | Population Mitochondria Different-Phenotype (%) [4]: 19% | Population Mitotic Cells (%) [4]: 0% | Population Normal (%) [4]: 96% | Population Pyknosed Nuclei (%) [4]: 5% | Population Tubulin-Different-Phenotype (%) [4]: 23% | Total Cell Count [4]: 98 | Population Apoptotic (%) [5]: 100% | Population Fragmented Nuclei (%) [5]: 21% | Population Healthy Nuclei (%) [5]: 69% | Population Hoechst High Intensity Objects (%) [5]: 3% | Population Membrane Permeable-Phenotype (%) [5]: 5% | Population Mitochondria Different-Phenotype (%) [5]: 2% | Population Mitotic Cells (%) [5]: 0% | Population Normal (%) [5]: 96% | Population Pyknosed Nuclei (%) [5]: 8% | Population Tubulin-Different-Phenotype (%) [5]: 4% | Total Cell Count [5]: 278 | Population Apoptotic (%) [6]: 90% | Population Fragmented Nuclei (%) [6]: 15% | Population Healthy Nuclei (%) [6]: 76% | Population Hoechst High Intensity Objects (%) [6]: 1% | Population Membrane Permeable-Phenotype (%) [6]: 8% | Population Mitochondria Different-Phenotype (%) [6]: 6% | Population Mitotic Cells (%) [6]: 9% | Population Normal (%) [6]: 98% | Total Cell Count [6]: 127 | Population Apoptotic (%) [7]: 54% | Population Fragmented Nuclei (%) [7]: 25% | Population Healthy Nuclei (%) [7]: 64% | Population Hoechst High Intensity Objects (%) [7]: 3% | Population Membrane Permeable-Phenotype (%) [7]: 19% | Population Mitochondria Different-Phenotype (%) [7]: 9% | Population Mitotic Cells (%) [7]: 45% | Population Normal (%) [7]: 96% | Population Pyknosed Nuclei (%) [7]: 9% | Population Tubulin-Different-Phenotype (%) [7]: 10% | Total Cell Count [7]: 244 | Population Apoptotic (%) [8]: 80% | Population Fragmented Nuclei (%) [8]: 11% | Population Healthy Nuclei (%) [8]: 84% | Population Hoechst High Intensity Objects (%) [8]: 2% | Population Membrane Permeable-Phenotype (%) [8]: 16% | Population Mitochondria Different-Phenotype (%) [8]: 15% | Population Mitotic Cells (%) [8]: 20% | Population Normal (%) [8]: 97% | Population Pyknosed Nuclei (%) [8]: 4% | Population Tubulin-Different-Phenotype (%) [8]: 14% | Total Cell Count [8]: 110 | Population Apoptotic (%) [9]: 87% | Population Fragmented Nuclei (%) [9]: 18% | Population Healthy Nuclei (%) [9]: 69% | Population Hoechst High Intensity Objects (%) [9]: 2% | Population Membrane Permeable-Phenotype (%) [9]: 6% | Population Mitochondria Different-Phenotype (%) [9]: 3% | Population Mitotic Cells (%) [9]: 12% | Population Normal (%) [9]: 97% | Population Pyknosed Nuclei (%) [9]: 12% | Population Tubulin-Different-Phenotype (%) [9]: 4% | Total Cell Count [9]: 333 | Population Apoptotic (%) [10]: 88% | Population Fragmented Nuclei (%) [10]: 20% | Population Healthy Nuclei (%) [10]: 67% | Population Hoechst High Intensity Objects (%) [10]: 3% | Population Membrane Permeable-Phenotype (%) [10]: 12% | Population Mitochondria Different-Phenotype (%) [10]: 9% | Population Mitotic Cells (%) [10]: 11% | Population Normal (%) [10]: 96% | Population Pyknosed Nuclei (%) [10]: 11% | Population Tubulin-Different-Phenotype (%) [10]: 9% | Total Cell Count [10]: 163 | Population Apoptotic (%) [11]: 74% | Population Fragmented Nuclei (%) [11]: 22% | Population Healthy Nuclei (%) [11]: 62% | Population Hoechst High Intensity Objects (%) [11]: 2% | Population Membrane Permeable-Phenotype (%) [11]: 15% | Population Mitochondria Different-Phenotype (%) [11]: 8% | Population Mitotic Cells (%) [11]: 25% | Population Normal (%) [11]: 97% | Population Pyknosed Nuclei (%) [11]: 14% | Population Tubulin-Different-Phenotype (%) [11]: 8% | Total Cell Count [11]: 302 | Population Apoptotic (%) [12]: 92% | Population Fragmented Nuclei (%) [12]: 21% | Population Healthy Nuclei (%) [12]: 68% | Population Membrane Permeable-Phenotype (%) [12]: 20% | Population Mitochondria Different-Phenotype (%) [12]: 14% | Population Mitotic Cells (%) [12]: 7% | Population Pyknosed Nuclei (%) [12]: 9% | Population Tubulin-Different-Phenotype (%) [12]: 16% | Total Cell Count [12]: 149
